In ChEMBL document CHEMBL1149149, “Design, synthesis, and biological activity of 1,3-disubstituted ureas as potent inhibitors of the soluble epoxide hydrolase of increased water solubility” (J Med Chem, 2004):
Converted amounts (≈) assume the structure as drawn.

Key:
[1] = biological target: T1, Bifunctional epoxide hydrolase 2 (Mus musculus, UniProt P34914); test: Tested for 50 % inhibitory concentration against mouse soluble epoxide hydrolase (sEH)
T1 sequence (P34914 whole entry): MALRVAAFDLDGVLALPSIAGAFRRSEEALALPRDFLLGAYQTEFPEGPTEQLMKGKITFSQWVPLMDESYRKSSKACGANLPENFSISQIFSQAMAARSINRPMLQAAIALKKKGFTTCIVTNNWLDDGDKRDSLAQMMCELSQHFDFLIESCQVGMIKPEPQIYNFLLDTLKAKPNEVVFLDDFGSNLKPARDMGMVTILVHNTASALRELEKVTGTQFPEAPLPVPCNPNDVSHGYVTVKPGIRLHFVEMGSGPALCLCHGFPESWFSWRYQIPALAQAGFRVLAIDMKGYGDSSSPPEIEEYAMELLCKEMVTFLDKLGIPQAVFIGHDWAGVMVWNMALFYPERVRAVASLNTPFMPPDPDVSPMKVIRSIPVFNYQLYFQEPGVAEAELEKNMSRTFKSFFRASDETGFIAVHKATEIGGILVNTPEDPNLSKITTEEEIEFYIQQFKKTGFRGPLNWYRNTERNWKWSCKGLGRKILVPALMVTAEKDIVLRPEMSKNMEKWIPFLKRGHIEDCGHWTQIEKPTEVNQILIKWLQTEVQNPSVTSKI
How it was run: (§1)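 Recombinant sEH was expressed in baculovirus and affinity-purified to at least 97% purity. Enzyme was preincubated with inhibitor for 5 min at 30 °C in 0.1 M sodium phosphate, pH 7.4, with 0.1 mg/mL BSA. Racemic 4-nitrophenyl-trans-2,3-epoxy-3-phenylpropyl carbonate was the substrate (40 µM). 4-Nitrophenolate was read at 405 nm for 1 min. Run in triplicate; IC50 from regression of at least five points.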

[2] = biological target: T2, Bifunctional epoxide hydrolase 2 (Homo sapiens, UniProt P34913); test: Tested for 50 % inhibitory concentration against human soluble epoxide hydrolase (sEH); how it was run: as §1
T2 sequence (P34913 whole entry): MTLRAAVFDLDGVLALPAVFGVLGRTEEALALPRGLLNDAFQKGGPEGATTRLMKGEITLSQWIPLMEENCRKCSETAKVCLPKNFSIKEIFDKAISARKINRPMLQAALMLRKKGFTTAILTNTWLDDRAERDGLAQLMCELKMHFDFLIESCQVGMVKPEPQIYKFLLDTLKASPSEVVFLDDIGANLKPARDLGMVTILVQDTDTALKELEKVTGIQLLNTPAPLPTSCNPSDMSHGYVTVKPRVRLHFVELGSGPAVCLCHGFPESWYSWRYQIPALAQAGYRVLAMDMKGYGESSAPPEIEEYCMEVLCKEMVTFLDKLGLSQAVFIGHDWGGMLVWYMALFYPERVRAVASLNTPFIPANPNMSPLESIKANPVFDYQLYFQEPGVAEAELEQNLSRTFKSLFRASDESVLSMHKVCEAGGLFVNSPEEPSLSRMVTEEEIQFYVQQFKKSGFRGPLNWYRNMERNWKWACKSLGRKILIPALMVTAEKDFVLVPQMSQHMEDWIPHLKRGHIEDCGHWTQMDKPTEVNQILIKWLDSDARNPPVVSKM

[3] = Solubility in sodium phosphate buffer (0.1 M, pH 7.4) at 25 degrees C was determined
[4] = Partition coefficient (logP); format: physicochemical; conditions: octanol/water
How it was run: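 Compound dissolved in buffer-saturated octanol, then mixed with octanol-saturated 0.1 M sodium phosphate buffer, pH 7.4. Shaken 24 h at 23 ± 1.5 °C and centrifuged 5 min at 200g. Each phase was quantified by LC-MS/MS, and log P was taken as log [octanol]/[water]. Triplicate analyses.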

[5] = biological target: T3, Bifunctional epoxide hydrolase 2 (Homo sapiens) (UniProt P34913); test: Tested for 90 % inhibitory concentration against human soluble epoxide hydrolase (sEH)
T3 sequence (whole entry): T2 sequence (P34913 whole entry)
How it was run: (§2)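 Recombinant sEH (human for line 1, mouse for line 2) expressed in baculovirus and affinity-purified to ≥97%. Enzyme was preincubated with inhibitor for 5 min at 30 °C in 0.1 M sodium phosphate, pH 7.4, with 0.1 mg/mL BSA. Racemic 4-nitrophenyl-trans-2,3-epoxy-3-phenylpropyl carbonate (40 µM) was then added, and 4-nitrophenolate was read at 405 nm for 1 min at 30 °C. Assays were run in triplicate.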

[6] = biological target: T4, Bifunctional epoxide hydrolase 2 (Mus musculus) (UniProt P34914); test: Tested for 90 % inhibitory concentration against mouse soluble epoxide hydrolase (sEH); how it was run: as §2
T4 sequence (whole entry): T1 sequence (P34914 whole entry)

IC50 [1] [nM] | IC50 [2] [nM] | IC90 [5] [nM] | IC90 [6] [nM] | Compound | also measured
 |  | 1500 | 100 | CCOC(=O)CCCCOC(=O)CCCNC(=O)NC12CC3CC(CC(C3)C1)C2 | 
 |  | 9000 | 630 | CCOC(=O)CCOC(=O)CCCNC(=O)NC12CC3CC(CC(C3)C1)C2 | 
 |  | 680 | 260 | CCOC(=O)CCCCCCCCCOC(=O)CCCNC(=O)NC12CC3CC(CC(C3)C1)C2 | 
 |  | 9000 | 110 | CCOC(=O)COC(=O)CCCNC(=O)NC12CC3CC(CC(C3)C1)C2 | 
 |  | 5000 | 160 | CCOC(=O)CCCOC(=O)CCCNC(=O)NC12CC3CC(CC(C3)C1)C2 | 
50 | 110 |  |  | CC(C)=CCCC(C)CCOC(=O)CCCNC(=O)NC12CC3CC(CC(C3)C1)C2 (configuration not stated) | 
100 | 1600 |  |  | COC(=O)CCCNC(=O)NC12CC3CC(CC(C3)C1)C2 | solubility ([3]; sodium phosphate buffer): 1.6 µg/mL (≈ 5.43 µM); logP [4]: 0.18
 |  | 720 | 160 | CCOC(=O)CCCCCCCOC(=O)CCCNC(=O)NC12CC3CC(CC(C3)C1)C2 | 

Further lines, the compound ahead of its results:

Compound | IC50 [1] [nM] | IC50 [2] [nM] | IC90 [5] [nM] | IC90 [6] [nM] | also measured
O=C(O)CNC(=O)NC1CCCCC1 | > 500000 | > 500000 |  |  | 
CCCCCOC(=O)CCCNC(=O)NC1CCCCC1 |  |  |  |  | solubility [3]: 1.51 µg/mL (≈ 5.06 µM); logP [4]: 0.82
O=C(NCCCO)NC1CCCCC1 | > 500000 | > 500000 |  |  | 
CCCCCOC(=O)NCCNC(=O)Nc1cccc(Cl)c1 |  | > 100000 |  |  | 
CCCCCCCCCCNC(=O)NC12CC3CC(CC(C3)C1)C2 |  |  |  |  | solubility ([3]; sodium phosphate buffer): 0.62 µg/mL (≈ 1.85 µM); logP [4]: 5.25
CCOC(=O)/C=C/c1ccc(OC(=O)CCCNC(=O)NC23CC4CC(CC(C4)C2)C3)cc1 | 50 | 200 |  |  | 
CCCCCNC(=O)NCCNC(=O)Nc1cccc(Cl)c1 |  | > 100000 |  |  | 
CCCCCCC(=O)NCCNC(=O)Nc1cccc(Cl)c1 |  | > 100000 |  |  | 
CCCCCCCCCCNC(=O)NC1CCCCC1 |  |  |  |  | solubility ([3]; buffer): 0.44 µg/mL (≈ 1.56 µM); logP [4]: 5.44
CCOC(=O)c1ccc(COC(=O)CCCNC(=O)NC23CC4CC(CC(C4)C2)C3)cc1 | 50 | 100 |  |  | 
COCCCNC(=O)NC1CCCCC1 | 330 | 6200 |  |  | 
CCOC(=O)Cc1ccc(OC(=O)CCCNC(=O)NC23CC4CC(CC(C4)C2)C3)cc1 | 50 | 140 |  |  | 
CCOC(=O)CCCCCCCCCCOC(=O)CCCNC(=O)NC12CC3CC(CC(C3)C1)C2 |  |  | 1200 | 350 | 
CCCCCOC(=O)CCCNC(=O)NC12CC3CC(CC(C3)C1)C2 |  |  |  |  | solubility ([3]; sodium phosphate buffer): 1.69 µg/mL (≈ 4.82 µM)
CCCCCCC(O)CCCNC(=O)Nc1cccc(Cl)c1 (configuration not stated) | 140 | 3100 |  |  | 
O=C(NCCCCCO)NC1CCCCC1 | 90000 | 253000 |  |  | 
CCOC(=O)CCCCCCCCCCCOC(=O)CCCNC(=O)NC12CC3CC(CC(C3)C1)C2 |  |  | 1800 | 630 | 
O=C(O)CCCNC(=O)NC12CC3CC(CC(C3)C1)C2 | 22000 | 37000 |  |  | solubility ([3]; sodium phosphate buffer): 7.06 µg/mL (≈ 25.2 µM); logP [4]: 0.14
